The source made the active and inactive calls. No cut-off for these calls is given here.
Tests used:
[1] = Cytotoxicity against human H1299 cells at 1 uM after 48 hrs by MTT assay; assay type: functional; settings: NCI-H1299, 48 h
Summary of the method: (§1)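 H1299 non-small cell lung cancer cells were grown in RPMI 1640 with 10% FBS, penicillin and streptomycin at 37 °C under 5% CO2. About 2 × 10³ cells per well were seeded and left 24 h. Compounds were dissolved fresh in DMSO, diluted into complete medium and applied for 48 h. MTT was then added for 4 h at 37 °C, followed by lysis buffer (20% SDS, 50% DMF) for 16 h, and absorbance was read at 550 nm.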

[2] = Cytotoxicity against human H1299 cells at 10 uM after 48 hrs by MTT assay; assay type: functional; settings: NCI-H1299, 48 h; summary of the method: as §1
[3] = molecular target: Telomerase reverse transcriptase (Homo sapiens) (UniProt O14746); test: Inhibition of telomerase in human H1299 cells up to 100 uM by TRAP assay; assay type: cell-based
Telomerase reverse transcriptase (Homo sapiens), sequence (O14746 whole entry): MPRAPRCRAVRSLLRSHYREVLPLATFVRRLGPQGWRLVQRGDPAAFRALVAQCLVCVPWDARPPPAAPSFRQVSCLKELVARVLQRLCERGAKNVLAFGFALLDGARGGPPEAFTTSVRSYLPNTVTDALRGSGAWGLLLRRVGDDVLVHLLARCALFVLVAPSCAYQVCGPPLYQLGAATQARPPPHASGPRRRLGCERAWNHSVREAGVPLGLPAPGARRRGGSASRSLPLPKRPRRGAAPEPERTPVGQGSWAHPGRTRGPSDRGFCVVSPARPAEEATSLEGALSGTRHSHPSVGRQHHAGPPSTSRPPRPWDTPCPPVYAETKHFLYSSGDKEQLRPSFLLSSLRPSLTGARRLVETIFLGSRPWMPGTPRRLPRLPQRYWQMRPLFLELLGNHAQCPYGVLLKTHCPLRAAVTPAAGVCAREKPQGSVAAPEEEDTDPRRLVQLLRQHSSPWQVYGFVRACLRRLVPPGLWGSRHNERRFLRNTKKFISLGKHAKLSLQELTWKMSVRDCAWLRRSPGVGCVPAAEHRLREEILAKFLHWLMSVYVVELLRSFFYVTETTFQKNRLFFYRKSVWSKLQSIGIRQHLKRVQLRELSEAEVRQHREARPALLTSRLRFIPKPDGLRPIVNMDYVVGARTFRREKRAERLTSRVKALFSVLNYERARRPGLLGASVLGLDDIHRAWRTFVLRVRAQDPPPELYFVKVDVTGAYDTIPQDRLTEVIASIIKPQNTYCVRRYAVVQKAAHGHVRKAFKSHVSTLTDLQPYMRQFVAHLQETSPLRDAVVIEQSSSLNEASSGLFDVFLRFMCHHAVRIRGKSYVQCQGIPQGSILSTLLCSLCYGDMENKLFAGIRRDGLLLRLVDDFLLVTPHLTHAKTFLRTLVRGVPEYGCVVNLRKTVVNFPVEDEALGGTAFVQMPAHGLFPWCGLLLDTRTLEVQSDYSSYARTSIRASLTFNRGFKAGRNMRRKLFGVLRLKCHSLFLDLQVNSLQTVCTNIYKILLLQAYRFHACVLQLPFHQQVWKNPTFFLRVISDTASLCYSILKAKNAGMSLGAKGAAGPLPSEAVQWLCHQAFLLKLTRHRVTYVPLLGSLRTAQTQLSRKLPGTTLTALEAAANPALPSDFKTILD
Summary of the method: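 PCR-based telomeric repeat amplification protocol (TRAP). The telomerase source was total lysate of H1299 lung cancer cells, with protein measured against BSA standards. Controls were extract without inhibitor and RNase A-treated extract.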

EKVX = test: Antiproliferative activity against human EKVX cells assessed as cell growth at 10 uM; assay type: functional; settings: read-out: Activity
Summary of the method: (§2)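 NCI 60 cell line panel, single-dose screen (10^-5 M) run by the developmental therapeutics program protocol. Results are given as growth percent of treated cells relative to untreated control cells for each line.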

HOP-62 = test: Antiproliferative activity against human HOP62 cells assessed as cell growth at 10 uM; assay type: functional; settings: read-out: Activity; summary of the method: as §2
SW-620 = test: Antiproliferative activity against human SW620 cells assessed as cell growth at 10 uM; assay type: functional; settings: read-out: Activity
Summary of the method: (§3)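 NCI 60 cell line panel, single dose (10^-5 M), run per the Developmental Therapeutics Program protocol (one dose mean graph). Each result is the growth percentage of treated cells relative to untreated control cells.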

[4] = Antiproliferative activity against human Hs 578T cells assessed as cell growth at 10 uM; assay type: functional; settings: read-out: Activity; summary of the method: as §2
MCF7 = test: Antiproliferative activity against human MCF7 cells assessed as cell growth at 10 uM; assay type: functional; settings: read-out: Activity; summary of the method: as §2
MDA-MB-231 = test: Antiproliferative activity against human MDA-MB-231 cells assessed as cell growth at 10 uM; assay type: functional; settings: read-out: Activity; summary of the method: as §2
MDA-MB-435 = test: Antiproliferative activity against human MDA-MB-435 cells assessed as cell growth at 10 uM; assay type: functional; settings: read-out: Activity; summary of the method: as §2
NCI/ADR-RES = test: Antiproliferative activity against human NCI/ADR-RES cells assessed as cell growth at 10 uM; assay type: functional; settings: read-out: Activity; summary of the method: as §2
OVCAR-3 = test: Antiproliferative activity against human OVCAR-3 cells assessed as cell growth at 10 uM; assay type: functional; settings: read-out: Activity; summary of the method: as §2
OVCAR-4 = test: Antiproliferative activity against human OVCAR4 cells assessed as cell growth at 10 uM; assay type: functional; settings: read-out: Activity; summary of the method: as §2
OVCAR-5 = test: Antiproliferative activity against human OVCAR5 cells assessed as cell growth at 10 uM; assay type: functional; settings: read-out: Activity; summary of the method: as §2
SK-OV-3 = test: Antiproliferative activity against human SKOV3 cells assessed as cell growth at 10 uM; assay type: functional; settings: read-out: Activity; summary of the method: as §2
CCRF-CEM = test: Antiproliferative activity against human CCRF-CEM cells assessed as cell growth at 10 uM; assay type: functional; settings: read-out: Activity; summary of the method: as §2
K562 = test: Antiproliferative activity against human K562 cells assessed as cell growth at 10 uM; assay type: functional; settings: read-out: Activity; summary of the method: as §2
MOLT-4 = test: Antiproliferative activity against human MOLT4 cells assessed as cell growth at 10 uM; assay type: functional; settings: read-out: Activity; summary of the method: as §2
786-0 = test: Antiproliferative activity against human 786-0 cells assessed as cell growth at 10 uM; assay type: functional; settings: read-out: Activity; summary of the method: as §2
TK-10 = test: Antiproliferative activity against human TK10 cells assessed as cell growth at 10 uM; assay type: functional; settings: read-out: Activity; summary of the method: as §3
UO-31 = test: Antiproliferative activity against human UO31 cells assessed as cell growth at 10 uM; assay type: functional; settings: read-out: Activity; summary of the method: as §3
M14 = test: Antiproliferative activity against human M14 cells assessed as cell growth at 10 uM; assay type: functional; settings: read-out: Activity; summary of the method: as §2
SK-MEL-2 = test: Antiproliferative activity against human SK-MEL-2 cells assessed as cell growth at 10 uM; assay type: functional; settings: read-out: Activity; summary of the method: as §2
SK-MEL-28 = test: Antiproliferative activity against human SK-MEL-28 cells assessed as cell growth at 10 uM; assay type: functional; settings: read-out: Activity; summary of the method: as §2
UACC-62 = test: Antiproliferative activity against human UACC62 cells assessed as cell growth at 10 uM; assay type: functional; settings: read-out: Activity; summary of the method: as §3
DU-145 = test: Antiproliferative activity against human DU145 cells assessed as cell growth at 10 uM; assay type: functional; settings: read-out: Activity; summary of the method: as §2
PC-3 = test: Antiproliferative activity against human PC3 cells assessed as cell growth at 10 uM; assay type: functional; settings: read-out: Activity; summary of the method: as §2
SF-295 = test: Antiproliferative activity against human SF295 cells assessed as cell growth at 10 uM; assay type: functional; settings: read-out: Activity; summary of the method: as §2
SF-539 = test: Antiproliferative activity against human SF539 cells assessed as cell growth at 10 uM; assay type: functional; settings: read-out: Activity; summary of the method: as §2
SNB-19 = test: Antiproliferative activity against human SNB19 cells assessed as cell growth at 10 uM; assay type: functional; settings: read-out: Activity; summary of the method: as §2
SNB-75 = test: Antiproliferative activity against human SNB75 cells assessed as cell growth at 10 uM; assay type: functional; settings: read-out: Activity; summary of the method: as §3
U-251 = test: Antiproliferative activity against human U251 cells assessed as cell growth at 10 uM; assay type: functional; settings: read-out: Activity; summary of the method: as §3
HOP-92 = test: Antiproliferative activity against human HOP92 cells assessed as cell growth at 10 uM; assay type: functional; settings: read-out: Activity; summary of the method: as §2
NCI-H226 = test: Antiproliferative activity against human NCI-H226 cells assessed as cell growth at 10 uM; assay type: functional; settings: read-out: Activity; summary of the method: as §2
NCI-H23 = test: Antiproliferative activity against human NCI-H23 cells assessed as cell growth at 10 uM; assay type: functional; settings: read-out: Activity; summary of the method: as §2
NCI-H322M = test: Antiproliferative activity against human NCI-H322M cells assessed as cell growth at 10 uM; assay type: functional; settings: read-out: Activity; summary of the method: as §2
NCI-H460 = test: Antiproliferative activity against human NCI-H460 cells assessed as cell growth at 10 uM; assay type: functional; settings: read-out: Activity; summary of the method: as §2
COLO 205 = test: Antiproliferative activity against human COLO205 cells assessed as cell growth at 10 uM; assay type: functional; settings: read-out: Activity; summary of the method: as §2
HCC 2998 = test: Antiproliferative activity against human HCC2998 cells assessed as cell growth at 10 uM; assay type: functional; settings: read-out: Activity; summary of the method: as §2
HCT-15 = test: Antiproliferative activity against human HCT15 cells assessed as cell growth at 10 uM; assay type: functional; settings: read-out: Activity; summary of the method: as §2
HT-29 = test: Antiproliferative activity against human HT-29 cells assessed as cell growth at 10 uM; assay type: functional; settings: read-out: Activity; summary of the method: as §2
KM12 = test: Antiproliferative activity against human KM12 cells assessed as cell growth at 10 uM; assay type: functional; settings: read-out: Activity; summary of the method: as §2
[5] = molecular target: Telomerase reverse transcriptase (Homo sapiens) (UniProt O14746); test: Inhibition of TERT in human H1299 cells assessed as residual transcriptional activity at 1 uM after 24 hrs by SEAP reporter gene assay; values are per cent of control
[6] = molecular target: Telomerase reverse transcriptase (Homo sapiens) (UniProt O14746); test: Inhibition of TERT in human H1299 cells assessed as residual transcriptional activity at 10 uM after 24 hrs by SEAP reporter gene assay; values are per cent of control
[7] = molecular target: Telomerase reverse transcriptase (Homo sapiens) (UniProt O14746); test: Inhibition of TERT in human H1299 cells assessed as residual transcriptional activity at 100 uM after 24 hrs by SEAP reporter gene assay; values are per cent of control

In the case of O=C1c2ccccc2C(=O)c2c1ccc1nc(-c3ccc(Br)cc3)[nH]c21, the viability at 1 µM [1] was 96%, the viability at 10 µM [2] was 85% and the inhibition [3] was “inactive”. For the same compound, the growth at 10 µM (EKVX) was 82.7%, the growth at 10 µM (HOP-62) was 104% and the growth at 10 µM (SW-620) was 95%. The growth at 10 µM [4] was 181%, the growth at 10 µM (MCF7) was 75.3% and the growth at 10 µM (MDA-MB-231) was 92.3%. For the same compound, the growth at 10 µM (MDA-MB-435) was 110%, the growth at 10 µM (NCI/ADR-RES) was 93.7% and the growth at 10 µM (OVCAR-3) was 100%. The growth at 10 µM (OVCAR-4) was 94.1%, the growth at 10 µM (OVCAR-5) was 93.2% and the growth at 10 µM (SK-OV-3) was 105%. It also gave a growth at 10 µM (CCRF-CEM) of 98.7%, a growth at 10 µM (K562) of 109% and a growth at 10 µM (MOLT-4) of 101%. The growth at 10 µM (786-0) was 111%, the growth at 10 µM (TK-10) was 280% and the growth at 10 µM (UO-31) was 66.2%. The growth at 10 µM (M14) was 102%, the growth at 10 µM (SK-MEL-2) was 72.2% and the growth at 10 µM (SK-MEL-28) was 131%. For the same compound, the growth at 10 µM (UACC-62) was 105%, the growth at 10 µM (DU-145) was 113% and the growth at 10 µM (PC-3) was 88.7%. The growth at 10 µM (SF-295) was 119%, the growth at 10 µM (SF-539) was 103% and the growth at 10 µM (SNB-19) was 101%. It also gave a growth at 10 µM (SNB-75) of 87.3%, a growth at 10 µM (U-251) of 105% and a growth at 10 µM (HOP-92) of 83.5%. It also gave a growth at 10 µM (NCI-H226) of 103%, a growth at 10 µM (NCI-H23) of 93.1% and a growth at 10 µM (NCI-H322M) of 167%. For the same compound, the growth at 10 µM (NCI-H460) was 96.2%, the growth at 10 µM (COLO 205) was 110% and the growth at 10 µM (HCC 2998) was 98.1%. It also gave a growth at 10 µM (HCT-15) of 96.6%, a growth at 10 µM (HT-29) of 98.8% and a growth at 10 µM (KM12) of 102%. The residual activity [5] was 89%, the residual activity [6] was 71% and the residual activity [7] was 36%.
